Experiments:
[1] = system: CD58 protein on Caco-2 cells; test: Fluorescence microscopy of binding to Caco-2 cells; assay type: cell-based, human; details: fixed Caco-2 cells, about 2 h incubation, magnification 20×
CD58 protein = test: 1D NMR titration: binding of peptides to CD58 protein; details: pH 7.0, 90% H2O/10% D2O, 291 K, 700 MHz, protein:peptide 1:80
How it was run: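 Recombinant CD58 extracellular domain was titrated in 10 µL aliquots into an NMR tube holding the test peptide. A 1D spectrum was recorded at each protein:peptide ratio from 1:1000 to 1:80 on a 700 MHz instrument at 291 K. Sample pH was set to 7.0 with NaOD in D2O. A control peptide was run the same way.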

RA = details: ref [41]; cited from earlier work

O=C1OC2(c3ccc(O)cc3Oc3cc(O)ccc32)c2ccc(N=C=S)cc21 [FITC, Fluoresceineisothiocyanate]
binding observed by fluorescence microscopy [1]: non-specific binding of FITC was observed

KGKTDAISVKAI-NH2 [control peptide]
binding to CD58 protein by 1D NMR (CD58 protein): does not bind to protein CD58 | change of peptide 1D NMR amide resonances on adding CD58 (CD58 protein): no indication of amide resonances

QYMRADEADSTLR [CII-3]
RA suppression activity (RA): does not exhibit any RA suppression activity

— PMC3009390 (Chemical biology & drug design, 2010)
